Reference: article PMC9157599 (Materials Today Bio, 2022)
Numbered stars: 1 amine (or outer) side, 2 acyl side, 3 side chain; on linkers, the order of the positions; unused ones are H or OH. Square brackets hold non-standard residues; d marks the D form. Peptide text beside a SMILES is read from it. * marks the point of attachment. DAMPA = CN(Cc1cnc2nc(N)nc(N)c2n1)c1ccc(C(=O)*)cc1; γGlu = O=C(O)[C@H](CCC(=O)[*:2])N[*:1]

Columns and labels:
proteinase K = proteinase K (Parengyodontium album, UniProt P06873); test: Biostability of hydrogels exposed to proteinase K; type: in vitro ADME; conditions: for change of HPLC peak after addition of proteinase K: 37 °C, HPLC spectra (Fig. 1e)
How it was run: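 Peptide (1 mg in 5 mL PBS) incubated at 37 °C with proteinase K (3.2 units/mL). Aliquots were taken at each time point and analysed by reverse-phase HPLC on a C18 column, eluting with MeOH and water (each with 0.05% TFA).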

[1] = Gelation by heating-cooling and recovery after injection; type: physicochemical
How it was run: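 Gels were formed by dissolving peptide in PBS/Na2CO3 (pH 7.4), heating 30 s (flame or 100 °C water bath), then cooling at room temperature. Samples went onto the rheometer right after gelation: 40 mm parallel plates, 500 μm gap, frequency sweep 0.1–100 rad/s at 1% strain. Gel was measured before and after injection.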

mouse fibroblast (L929) = test: MTT cell viability, L929; type: cell-based; conditions: 5-200 μM, 48 h, n = 3
How it was run: (§1)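 Cells were seeded at 10^4 per well and exposed for 48 h to test compound or hydrogel at 200, 100, 50, 10, 5 or 0 μM. Viability was read by MTT absorbance at 490 nm.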

[2] = tested on: human umbilical vein endothelial cell (HUVEC); test: MTT cell viability, HUVEC; type: cell-based; conditions: 5-200 μM, 48 h, n = 3
How it was run: as §1

[3] = tested on: RA synovial fibroblast (RA-FLS); test: MTT cell viability, RA-FLS; type: cell-based; conditions: 48 h
How it was run: as §1

L929 = test: Live/dead staining, L929; type: cell-based, mouse; conditions: 100 μM, 48 h, Calcein AM/PI; MTX-loaded compared to MTX-GFFY and free MTX groups
How it was run: (§2)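 Cells were exposed to hydrogels or free MTX (100 μM) for 48 h, stained with Calcein AM (live) and propidium iodide (dead), and imaged by fluorescence microscopy.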

HUVEC = test: Live/dead staining, HUVEC; type: cell-based, human; conditions: 100 μM, 48 h, Calcein AM/PI; MTX-loaded compared to MTX-GFFY and free MTX groups
How it was run: as §2

RA-FLS [4] = test: Live/dead staining, RA-FLS; type: cell-based; conditions: 100 μM, 48 h, Calcein AM/PI
RA-FLS [5] = test: Wound-healing; type: cell-based; conditions: 100 μM, 48 h culture then scratch, n = 6
How it was run: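 RA-FLS were serum-starved 12 h, mixed with hydrogels (formed from 100 μM peptide) or MTX solution (100 μM), and cultured 48 h. Monolayers were then scratched. Migration rate was calculated from healed area after a further 12 and 24 h, n = 6.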

RA-FLS [6] = test: Transwell invasion assay; type: cell-based; conditions: transwell with Matrigel, 100 μM, 24 h, n = 6
How it was run: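 RA-FLS were serum-starved 12 h and mixed with hydrogels or MTX solution (100 μM). They were seeded in the upper transwell chamber in serum-free medium with 12.5% Matrigel, with 20% FBS medium below as chemoattractant. After 24 h, invaded cells were stained with 2% crystal violet and counted microscopically, n = 6.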

[7] = tested on: M1 macrophages (LPS-induced RAW264.7); test: RT-qPCR of M1 markers in LPS-induced RAW264.7; type: cell-based, Mice; conditions: 100 μM, 24 h, compared to control group (LPS), n = 3
How it was run: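 RAW264.7 cells were polarised to M1 with 1% w/v LPS medium for 24 h, then treated with test compound or hydrogel (100 μM) for 24 h. Total RNA was extracted with TRIzol, and iNOS, IL-6 and TNF-α mRNA were quantified by RT-qPCR.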

[8] = tested on: M1 macrophages (LPS-induced RAW264.7); test: Western blot of M1 markers in RAW264.7; type: cell-based, Mice; conditions: 100 μM, 24 h, compared to control group (LPS), n = 3
How it was run: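 RAW264.7 cells were polarised with […] LPS for 24 h, then treated with test compound or hydrogel (100 μM) for 24 h. Lysate protein was quantified by Bradford assay, run on 10% SDS-PAGE and transferred to PVDF. Membranes were probed overnight at 4 °C for iNOS, IL-6 and TNF-α, then secondary antibody for 120 min at room temperature. Detection was by chemiluminescence, with tubulin reference and densitometry, n = 3.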

RAW264.7 cells = test: Immunofluorescence staining of iNOS and CD206 on RAW264.7; type: cell-based, Mice; conditions: 100 μM, 24 h
How it was run: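 RAW264.7 cells were polarised with 1% w/v LPS-containing medium for 24 h, then exposed to test compound or hydrogel (100 μM) for another 24 h. Cells were immunostained for iNOS (M1) and CD206 (M2) and imaged by fluorescence.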

AIA mice [9] = test: Therapeutic effect in adjuvant-induced arthritis; type: in vivo, C57BL/6 mice; conditions: n = 5; for paw swelling after 4 weeks of treatment: 20 μL intra-articular, both knees, twice a week for 4 weeks; for clinical score: dynamic, up to 28 days; for skin temperature of hind paws: infrared camera, 28th day after administration
How it was run: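 Male C57BL/6 AIA mice (CFA s.c. in the fore underarm; IFA into both hind pads a week later; treatment after one further week) were randomised to groups of n = 5. Dosing was 20 μL intra-articular into both knees twice weekly for 4 weeks. Arthritis was scored clinically, joint diameter was measured weekly by vernier caliper, and hind-paw skin temperature was recorded by infrared camera on day 28.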

AIA mice [10] = test: Histology and immunohistochemistry of knee joints of AIA mice; type: in vivo, C57BL/6 mice; conditions: day 28
How it was run: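 Male 8-week C57BL/6 mice received CFA (1% w/v) s.c. in the fore underarm, then the same dose of IFA into both hind pads a week later. One week on, 20 μL test hydrogel or PBS was given intra-articularly into both knees twice weekly for 4 weeks (n = 5). On day 28 knees were fixed in 4% paraformaldehyde, EDTA-decalcified 30 days, stained H&E and safranin-O/fast green, and Mankin-scored.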

AIA mice [11] = test: Serum inflammatory cytokines in AIA mice; type: in vivo, C57BL/6 mice; conditions: compared to PBS group, without statistical difference, n = 3 (Figure S13)
AIA mice [12] = test: Immunofluorescence staining of synovial tissues of AIA mice; type: in vivo, C57BL/6 mice; conditions: for fluorescence signal of iNOS (M1 macrophages) in synovial tissues: n = 3; for synovial pannus / neovascularization (CD31 expression): n = 3 (Fig. 6c, Figure S14)
How it was run: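 AIA was induced in male C57BL/6 mice with CFA s.c., followed a week later by IFA into the hind pads. Knees received 20 μL intra-articular treatment twice weekly for 4 weeks. Knee joint sections were stained overnight at 4 °C with antibodies to CD31, F4/80, CD206 or iNOS (1:300), then Alexa Fluor 488 or Cy3 secondaries (1:8000, 2 h, room temperature) and DAPI. Imaging was by fluorescence microscopy, n = 3.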

[13] = hydrogel exposed to proteinase K at 37 °C, images (Figure S8)

proteinase K, sequence (P06873 106-384, species assumed): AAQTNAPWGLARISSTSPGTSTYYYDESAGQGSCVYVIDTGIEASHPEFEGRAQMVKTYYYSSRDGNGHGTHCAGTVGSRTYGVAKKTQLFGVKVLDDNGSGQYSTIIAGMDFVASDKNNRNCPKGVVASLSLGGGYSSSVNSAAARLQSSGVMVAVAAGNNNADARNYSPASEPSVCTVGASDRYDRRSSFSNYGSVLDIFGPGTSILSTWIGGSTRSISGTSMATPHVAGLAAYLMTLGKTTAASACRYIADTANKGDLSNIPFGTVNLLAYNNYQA

| Structure (SMILES) | change of HPLC peak after addition of proteinase K (proteinase K) | wound-healing rate at 24 h (RA-FLS [5]) [%] | RA-FLS invasion into the lower chamber (cell numbers) (RA-FLS [6]) | relative gene expression of M1 markers (IL-6, TNF-α, iNOS) [7] | expression of iNOS (M1 marker) in RAW264.7 cells (RAW264.7 cells) | paw swelling after 4 weeks of treatment (AIA mice [9]) | clinical score (AIA mice [9]) | synovial hyperplasia and joint structure (H&E staining) (AIA mice [10]) | fluorescence signal of iNOS (M1 macrophages) in synovial tissues (AIA mice [12]) | synovial pannus / neovascularization (CD31 expression) (AIA mice [12]) | skin temperature of hind paws (AIA mice [9]) | also measured |
| --- | --- | --- | --- | --- | --- | --- | --- | --- | --- | --- | --- | --- |
| CN(Cc1cnc2nc(N)nc(N)c2n1)c1ccc(C(=O)N[C@@H](CCC(=O)NCC(=O)N[C@H](Cc2ccccc2)C(=O)N[C@H](Cc2ccccc2)C(=O)N[C@H](Cc2ccc(O)cc2)C(=O)O)C(=O)O)cc1 [MTX-G^DF^DF^DY] ({DAMPA-γGlu}-G[dF][dF][dY]-OH) | had no obvious change | 40 | obviously decreased | all marker genes of M1 macrophages were significantly down-regulated | strongest inhibitory effect | effectively relieved paw swelling | lowest among all groups | knee joint structure was well protected | lowest | lowest among all treatment groups | – | time hydrogel was stable in vitro (proteinase K; [13]): approximately 5 days; time until hydrogel became stable (dynamic gelation process) ([1]; 10.317 mM (1 wt%) peptide in PBS, heating-cooling process (Figure S3)): ≤ 2 min; time to return to gel after injection ([1]; rheology before and after injection (Fig. 1d)): 5 min; effect on cell proliferation / cytotoxicity, L929 (mouse fibroblast (L929)): reduced the cytotoxicity; effect on cell proliferation / cytotoxicity, HUVEC [2]: reduced the cytotoxicity; effect on RA-FLS proliferation at 50 μM ([3]; 50 μM): significantly inhibited RA-FLS proliferation; live/dead staining, L929 (L929): less L929 and HUVEC cells were dead; live/dead staining, HUVEC (HUVEC): less L929 and HUVEC cells were dead; live/dead staining, RA-FLS (RA-FLS [4]): significantly enhanced the ratio of dead cells/live cells; expression of M1 macrophage related proteins (iNOS, IL-6, TNF-α) [8]: best inhibitory effect; IL-6 expression level in synovial tissue (immunohistochemistry) (AIA mice [10]): decreased to a similar level to normal group; level of serum IL-6 (AIA mice [11]): slightly lower; level of serum TNF-α (AIA mice [11]): slightly lower |
| CN(Cc1cnc2nc(N)nc(N)c2n1)c1ccc(C(=O)N[C@@H](CCC(=O)NCC(=O)N[C@@H](Cc2ccccc2)C(=O)N[C@@H](Cc2ccccc2)C(=O)N[C@@H](Cc2ccc(O)cc2)C(=O)O)C(=O)O)cc1 [MTX-GFFY] ({DAMPA-γGlu}-GFFY-OH) | gradually decreased | 50 | obviously decreased | – | – | paw swelling was alleviated | – | synovial evasion was inhibited | significantly decreased | – | below 33 °C | time after which hydrogel became flowable (proteinase K; [13]): 1 days; effect on RA-FLS at 100 μM ([3]; 100 μM): mild effects |
| CN(Cc1cnc2nc(N)nc(N)c2n1)c1ccc(C(=O)N[C@@H](CCC(=O)O)C(=O)O)cc1 [MTX, methotrexate, reference compound] | – | 100 | inhibited approximately half | not obvious | significantly decreased | paw swelling was alleviated | gradually decreased | synovial evasion was inhibited | significantly decreased | lowest among all treatment groups | below 33 °C | wound-healing rate at 12 h (RA-FLS [5]; 12 h): 50% |
